Results from ChEMBL document CHEMBL2417481, “Regioselective synthesis of 6-substituted-2-amino-5-bromo-4(3H)-pyrimidinones and evaluation of their antiviral activity” (Eur J Med Chem, 2013).

Columns and labels:
Human alphaherpesvirus 3 [1] = assay: Antiviral activity against thymidine kinase negative Varicella-zoster virus 07-1 infected in human HEL cells assessed as reduction in the virus plaque formation; type: functional, organism-based; conditions: Human alphaherpesvirus 3, 07-1, HEL
Procedure, shortened: (§1)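 Confluent HEL fibroblast cultures received 20 PFU of VZV together with varying compound concentrations. Plaque formation was read when it reached completion in untreated virus controls.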

Felid alphaherpesvirus 1 = assay: Antiviral activity against Feline Herpes virus infected in cat CRFK cells assessed as inhibition of virus-induced cytopathic effect by MTS assay; type: functional, organism-based; conditions: Felid alphaherpesvirus 1, CRFK
Feline coronavirus = assay: Antiviral activity against Feline coronavirus infected in cat CRFK cells assessed as inhibition of virus-induced cytopathic effect by MTS assay; type: functional, organism-based; conditions: Alphacoronavirus 1, CRFK
Human respirovirus 3 = assay: Antiviral activity against Parainfluenza virus 3 infected in african green monkey Vero cells assessed as reduction in virus-induced cytopathogenicity; type: functional, organism-based; conditions: Human respirovirus 3, Vero
Procedure, shortened: (§2)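 Confluent Vero monolayers in 96-well plates were inoculated with 100 CCID50 of virus together with varying compound concentrations. Cytopathicity was scored once it was complete in untreated virus-infected control cultures.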

Cytomegalovirus [2] = assay: Antiviral activity against Cytomegalovirus Davis infected in human HEL cells assessed as reduction in virus plaque formation; type: functional, organism-based; conditions: Human betaherpesvirus 5, Davis
Procedure, shortened: (§3)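 Confluent HEL fibroblasts were inoculated with 100 PFU of CMV at graded compound concentrations. Plaques were counted once formation was complete in untreated infected controls.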

Cytomegalovirus [3] = assay: Antiviral activity against Cytomegalovirus AD-169 infected in human HEL cells assessed as reduction in virus plaque formation; type: functional, organism-based; conditions: Human betaherpesvirus 5, AD-169, HEL; procedure, shortened: as §3
[4] = system: Respiratory syncytial virus; assay: Antiviral activity against Respiratory syncytial virus Long infected in human HeLa cells assessed as reduction in virus-induced cytopathogenicity; type: functional, organism-based
Procedure, shortened: (§4)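 Confluent cell monolayers (Vero, HeLa, HEL or MDCK, as named in each line) were infected with 100 CCID50 of virus while exposed to a range of compound concentrations. Cytopathicity was scored once it was complete in untreated infected controls.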

Punta Toro virus = assay: Antiviral activity against Punta Toro virus infected in african green monkey Vero cells assessed as reduction in virus-induced cytopathogenicity; type: functional, organism-based; procedure, shortened: as §4
Influenza A virus [5] = assay: Antiviral activity against Influenza A virus H1N1 infected in MDCK cells assessed as reduction in virus-induced cytopathogenicity; type: functional, organism-based; procedure, shortened: as §4
Human alphaherpesvirus 3 [6] = assay: Antiviral activity against thymidine kinase positive Varicella-zoster virus OKA infected in human HEL cells assessed as reduction in virus plaque formation; type: functional, cell-based, Human herpesvirus 3 strain Oka vaccine; conditions: Human alphaherpesvirus 3, OKA; procedure, shortened: as §1
Human alphaherpesvirus 2 = assay: Antiviral activity against Herpes simplex virus-2 G infected in human HEL cells assessed as reduction in virus-induced cytopathogenicity; type: functional, organism-based; conditions: Human alphaherpesvirus 2, strain G; procedure, shortened: as §4
Influenza B virus = assay: Antiviral activity against Influenza B virus infected in MDCK cells assessed as reduction in virus-induced cytopathogenicity; type: functional, organism-based; procedure, shortened: as §4
[7] = Cytotoxicity against african green monkey Vero cells assessed as morphological changes; type: cell-based; conditions: chlorocebus sabaeus
Influenza A virus [8] = assay: Antiviral activity against Influenza A virus […] infected in MDCK cells assessed as reduction in virus-induced cytopathogenicity; type: functional, organism-based; procedure, shortened: as §4
Sindbis virus = assay: Antiviral activity against Sindbis virus infected in african green monkey Vero cells assessed as reduction in virus-induced cytopathogenicity; type: functional, organism-based; procedure, shortened: as §4
[9] = Cytotoxicity against MDCK cells assessed as morphological changes; type: cell-based, Canis lupus familiaris; conditions: dog
Coxsackievirus B4 [10] = assay: Antiviral activity against Coxsackievirus B4 infected in african green monkey Vero cells assessed as reduction in virus-induced cytopathogenicity; type: functional, organism-based; conditions: Enterovirus B; procedure, shortened: as §4
[11] = Cytotoxicity against human HEL cells assessed as morphological changes; type: cell-based
[12] = Cytotoxicity against human HeLa cells assessed as morphological changes; type: cell-based
[13] = system: Vesicular stomatitis virus; assay: Antiviral activity against Vesicular stomatitis virus infected in human HeLa cells assessed as reduction in virus-induced cytopathogenicity; type: functional, organism-based; procedure, shortened: as §4
[14] = Cytotoxicity against cat CRFK cells assessed as cell viability by MTS assay; type: cell-based, Felis catus
Human alphaherpesvirus 1 [15] = assay: Antiviral activity against Herpes simplex virus-1 KOS infected in human HEL cells assessed as reduction in virus-induced cytopathogenicity; type: functional, organism-based; conditions: Human alphaherpesvirus 1, KOS; procedure, shortened: as §4
Coxsackievirus B4 [16] = assay: Antiviral activity against Coxsackievirus B4 infected in human HeLa cells assessed as reduction in virus-induced cytopathogenicity; type: functional, organism-based; conditions: Enterovirus B; procedure, shortened: as §4
Human alphaherpesvirus 1 [17] = assay: Antiviral activity against thymidine kinase negative […] Herpes simplex virus-1 KOS infected in human HEL cells assessed as reduction in virus-induced cytopathogenicity; type: functional, organism-based; conditions: Human alphaherpesvirus 1, KOS; procedure, shortened: as §4
[18] = system: Mammalian orthoreovirus 1; assay: Antiviral activity against Reovirus-1 infected in african green monkey Vero cells assessed as reduction in virus-induced cytopathogenicity; type: functional, organism-based; conditions: Mammalian orthoreovirus 1, Vero; procedure, shortened: as §2
[19] = system: Vesicular stomatitis virus; assay: Antiviral activity against Vesicular stomatitis virus infected in human HEL cells assessed as reduction in virus-induced cytopathogenicity; type: functional, organism-based; procedure, shortened: as §4

In the case of CCCc1nc(N)[nH]c(=O)c1Br, the EC50 (Human alphaherpesvirus 3 [1]) is reported as over 100 µM, the EC50 (Felid alphaherpesvirus 1) is reported as over 100 µM and the EC50 (Feline coronavirus) is reported as over 100 µM. The EC50 (Human respirovirus 3) was over 100 µM, the EC50 (Cytomegalovirus [2]) was over 100 µM and the EC50 (Cytomegalovirus [3]) was over 100 µM. The EC50 [4] was over 100 µM, the EC50 (Punta Toro virus) was over 100 µM and the EC50 (Influenza A virus [5]) was over 100 µM. It also gave an EC50 (Human alphaherpesvirus 3 [6]) of over 100 µM, an EC50 (Human alphaherpesvirus 2) of over 100 µM and an EC50 (Influenza B virus) of over 100 µM. For the same molecule, the MCC [7] was over 100 µM, the EC50 (Influenza A virus [8]) was over 100 µM and the EC50 (Sindbis virus) was over 100 µM. It also gave an MCC [9] of over 100 µM, an EC50 (Coxsackievirus B4 [10]) of over 100 µM and an MCC [11] of over 100 µM. The MCC [12] was over 100 µM, the EC50 [13] was over 100 µM and the MCC [14] was over 100 µM. For the same molecule, the EC50 (Human alphaherpesvirus 1 [15]) was over 100 µM, the EC50 (Coxsackievirus B4 [16]) was over 100 µM and the EC50 (Human alphaherpesvirus 1 [17]) was over 100 µM. For the same molecule, the EC50 [18] was over 100 µM and the EC50 [19] was over 100 µM.
Molecule CCCCc1nc(N)[nH]c(=O)c1Br has an EC50 (Human alphaherpesvirus 3 [1]) of over 20 µM, an EC50 (Felid alphaherpesvirus 1) of over 100 µM and an EC50 (Feline coronavirus) of over 100 µM. For the same molecule, the EC50 (Human respirovirus 3) was over 100 µM, the EC50 (Cytomegalovirus [2]) was over 20 µM and the EC50 (Cytomegalovirus [3]) was over 20 µM. The EC50 [4] was over 20 µM, the EC50 (Punta Toro virus) was over 100 µM and the EC50 (Influenza A virus [5]) was over 100 µM. For the same molecule, the EC50 (Human alphaherpesvirus 3 [6]) was over 20 µM, the EC50 (Human alphaherpesvirus 2) was over 100 µM and the EC50 (Influenza B virus) was over 100 µM. For the same molecule, the MCC [7] was over 100 µM, the EC50 (Influenza A virus [8]) was over 100 µM and the EC50 (Sindbis virus) was over 100 µM. It also gave an MCC [9] of over 100 µM, an EC50 (Coxsackievirus B4 [10]) of over 100 µM and an MCC [11] of at least 100 µM. For the same molecule, the MCC [12] was 100 µM, the EC50 [13] was 10 µM and the MCC [14] was over 100 µM. For the same molecule, the EC50 (Human alphaherpesvirus 1 [15]) was over 100 µM, the EC50 (Coxsackievirus B4 [16]) was over 20 µM and the EC50 (Human alphaherpesvirus 1 [17]) was over 100 µM. The EC50 [18] was over 100 µM and the EC50 [19] was over 100 µM.
Work on CCCCCc1nc(N)[nH]c(=O)c1Br yielded an EC50 (Human alphaherpesvirus 3 [1]) of over 4 µM, an EC50 (Felid alphaherpesvirus 1) of over 100 µM and an EC50 (Feline coronavirus) of over 100 µM. The EC50 (Human respirovirus 3) was over 100 µM, the EC50 (Cytomegalovirus [2]) was over 4 µM and the EC50 (Cytomegalovirus [3]) was over 4 µM. It also gave an EC50 [4] of over 4 µM, an EC50 (Punta Toro virus) of over 100 µM and an EC50 (Influenza A virus [5]) of over 100 µM. It also gave an EC50 (Human alphaherpesvirus 3 [6]) of over 4 µM, an EC50 (Human alphaherpesvirus 2) of over 100 µM and an EC50 (Influenza B virus) of over 100 µM. For the same molecule, the MCC [7] was over 100 µM, the EC50 (Influenza A virus [8]) was over 100 µM and the EC50 (Sindbis virus) was over 100 µM. For the same molecule, the MCC [9] was over 100 µM, the EC50 (Coxsackievirus B4 [10]) was over 100 µM and the MCC [11] was over 20 µM. It also gave an MCC [12] of 20 µM, an EC50 [13] of 2 µM and an MCC [14] of over 100 µM. For the same molecule, the EC50 (Human alphaherpesvirus 1 [15]) was over 100 µM, the EC50 (Coxsackievirus B4 [16]) was over 4 µM and the EC50 (Human alphaherpesvirus 1 [17]) was over 100 µM. The EC50 [18] was over 100 µM and the EC50 [19] was over 100 µM.
Nc1nc(CCc2ccccc2)c(Br)c(=O)[nH]1 showed an EC50 (Human alphaherpesvirus 3 [1]) of over 100 µM, an EC50 (Felid alphaherpesvirus 1) of over 100 µM and an EC50 (Feline coronavirus) of over 100 µM. The EC50 (Human respirovirus 3) was over 100 µM, the EC50 (Cytomegalovirus [2]) was over 100 µM and the EC50 (Cytomegalovirus [3]) was over 100 µM. For the same molecule, the EC50 [4] was over 100 µM, the EC50 (Punta Toro virus) was over 100 µM and the EC50 (Influenza A virus [5]) was over 100 µM. For the same molecule, the EC50 (Human alphaherpesvirus 3 [6]) was over 100 µM, the EC50 (Human alphaherpesvirus 2) was over 100 µM and the EC50 (Influenza B virus) was over 100 µM. It also gave an MCC [7] of over 100 µM, an EC50 (Influenza A virus [8]) of over 100 µM and an EC50 (Sindbis virus) of over 100 µM. The MCC [9] was over 100 µM, the EC50 (Coxsackievirus B4 [10]) was over 100 µM and the MCC [11] was over 100 µM. It also gave an MCC [12] of over 100 µM, an EC50 [13] of over 100 µM and an MCC [14] of over 100 µM. For the same molecule, the EC50 (Human alphaherpesvirus 1 [15]) was over 100 µM, the EC50 (Coxsackievirus B4 [16]) was over 100 µM and the EC50 (Human alphaherpesvirus 1 [17]) was over 100 µM. It also gave an EC50 [18] of over 100 µM and an EC50 [19] of over 100 µM.
